Reference: ChEMBL document CHEMBL1143884, “Pyrimidine-based inhibitors of CaMKIIdelta” (Bioorg Med Chem Lett, 2008)

Columns and labels:
[1] = target: T1, Calcium/calmodulin-dependent protein kinase type II subunit delta (Homo sapiens, UniProt Q13557); test: Inhibition of cloned CaMK2delta
Method in brief: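 Radiometric filter-binding assay. Recombinant CaMKIIδ in 50 mM PIPES pH 7, 0.2 mg/ml BSA, 1 mM DTT, preincubated with inhibitor. Reaction started with buffer containing MgCl2, ATP, CaCl2, calmodulin, [His5]Autocamtide-2 substrate and [γ-33P]ATP, run 3 min at RT. Stopped on P81 phosphocellulose filter, washed with 1% phosphoric acid, counted by scintillation.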

[2] = target: T1, Calcium/calmodulin-dependent protein kinase type II subunit delta; test: Inhibition of CaMK2delta-mediated vimentin phosphorylation in human HL2 cells after 1 hr by ELISA; format: cell-based
Method in brief: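 HL-2 cells preincubated 1 h at 37 °C with inhibitor at increasing concentrations, then CaMKII activated with ionomycin for 15 min at 37 °C. Cells lysed in ice-cold lysis buffer and frozen at −80 °C before read-out.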

[3] = target: T1, Calcium/calmodulin-dependent protein kinase type II subunit delta; test: Inhibition of CaMK2delta-mediated vimentin phosphorylation in human HL2 cells at 5 uM after 1 hr by ELISA; format: cell-based

T1 sequence (Q13557 whole entry): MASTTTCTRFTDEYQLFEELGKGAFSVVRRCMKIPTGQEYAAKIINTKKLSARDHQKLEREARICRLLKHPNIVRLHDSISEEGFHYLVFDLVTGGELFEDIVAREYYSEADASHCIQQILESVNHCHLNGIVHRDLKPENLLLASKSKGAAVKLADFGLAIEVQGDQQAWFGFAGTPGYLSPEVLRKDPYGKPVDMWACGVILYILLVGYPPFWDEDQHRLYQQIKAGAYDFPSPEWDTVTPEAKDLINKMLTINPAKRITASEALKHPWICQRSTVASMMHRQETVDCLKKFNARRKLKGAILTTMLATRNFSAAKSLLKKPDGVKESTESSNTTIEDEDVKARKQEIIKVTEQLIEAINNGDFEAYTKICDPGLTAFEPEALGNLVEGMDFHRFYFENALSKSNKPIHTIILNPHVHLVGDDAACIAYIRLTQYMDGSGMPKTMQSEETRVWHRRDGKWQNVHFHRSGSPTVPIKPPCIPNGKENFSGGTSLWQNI

Row | Compound | IC50 [1] | IC50 [2] | inhibition [3]
1 | NCCNc1cccc(-c2ccnc(Nc3cccc(Cl)c3)n2)c1 | 12 nM | 110 nM | –
2 | O=C(O)Cc1ccc(-c2ccnc(Nc3ccccc3)n2)cc1 | > 20000 nM | – | –
3 | Nc1cccc(-c2ccnc(Nc3cccc(Cl)c3)n2)c1 | 660 nM | – | –
4 | Clc1cccc(Nc2nccc(-c3cccc(N4CCNCC4)c3)n2)c1 | 9 nM | 320 nM | –
5 | Cc1cccc(-c2ccnc(Nc3ccnc(N[C@@H](C)c4ccccc4)c3)n2)c1 | 920 nM | – | –
6 | C[C@H](Nc1cc(Nc2nccc(-c3ccc(C(=O)O)cc3)n2)ccn1)c1ccccc1 | 210 nM | – | –
7 | CNC(=O)c1ccc(-c2ccnc(Nc3ccnc(N[C@@H](C)c4ccccc4)c3)n2)cc1 | 720 nM | – | –
8 | C[C@H](Nc1cc(Nc2nccc(-c3ccc(Cl)cc3)n2)ccn1)c1ccccc1 | 2870 nM | – | –
9 | O=C(O)c1ccc(-c2ccnc(Nc3ccncc3)n2)cc1 | 390 nM | – | –
10 | C[C@H](Nc1cc(Nc2nccc(-c3cccc(F)c3)n2)ccn1)c1ccccc1 | 1280 nM | – | –
11 | C[C@H](Nc1cc(Nc2nccc(-c3ccc(-c4nnn[nH]4)cc3)n2)ccn1)c1ccccc1 | 2260 nM | – | –
12 | C[C@H](Nc1cc(Nc2nccc(-c3cccc(C(=O)O)c3)n2)ccn1)c1ccccc1 | 13000 nM | – | –

Results, then the molecule that gave them:

Row | IC50 [1] | IC50 [2] | inhibition [3] | Compound
13 | > 20000 nM | – | – | CNC(=O)c1ccc(-c2ccnc(Nc3ccccc3)n2)cc1
14 | 42 nM | – | 0% | O=C(O)c1ccc(-c2ccnc(Nc3cccc(Cl)c3)n2)cc1
15 | 1690 nM | – | – | COC(=O)c1ccc(-c2ccnc(Nc3ccnc(N[C@@H](C)c4ccccc4)c3)n2)cc1
16 | 930 nM | – | – | Clc1cccc(Nc2nccc(-c3cccc(N4CCCCC4)c3)n2)c1
17 | 770 nM | – | 0% | c1ccc(Nc2nccc(-c3ccc(-c4nnn[nH]4)cc3)n2)cc1
18 | 66 nM | – | – | Nc1cc(Nc2nccc(-c3ccc(C(=O)O)cc3)n2)ccn1
19 | 2220 nM | – | – | C[C@H](Nc1cc(Nc2nccc(-c3ccc(N(C)C)cc3)n2)ccn1)c1ccccc1
20 | 240 nM | – | – | Clc1cccc(Nc2nccc(-c3cccc(N4CCOCC4)c3)n2)c1
21 | 64 nM | – | 0% | O=C(O)c1ccc(-c2ccnc(Nc3ccccc3)n2)cc1
22 | 290 nM | – | 90% | O=C(NO)c1ccc(-c2ccnc(Nc3ccccc3)n2)cc1
23 | 170 nM | – | – | C[C@H](Nc1cc(Nc2nccc(-c3ccc(C(=O)NO)cc3)n2)ccn1)c1ccccc1
24 | > 20000 nM | – | 0% | COC(=O)c1ccc(-c2ccnc(Nc3ccccc3)n2)cc1
25 | 3420 nM | – | – | C[C@H](Nc1cc(Nc2nccc(-c3ccc(CC(=O)O)cc3)n2)ccn1)c1ccccc1
26 | 3140 nM | – | – | C[C@H](Nc1cc(Nc2nccc(-c3cccc(-c4ccccc4)c3)n2)ccn1)c1ccccc1
